# Compound activity as filed in PubChem.
# The list is not random: actives were taken first. Their share in the collection is about 4.6%.
# GPR7 antagonist: antagonists of human GPR7 (neuropeptides B/W receptor 1) | P48145 | GPR7-expressing cells, fluorescence antagonist assay | inhibition, % at 4.4 µM | 290,000 tested, 1.1% active; in the data active means inhibition above about 16%, passing the limit was not always enough;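 further: cells stimulated with the agonist NPW; 0% = agonist with vehicle and 100% = vehicle without agonist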
# TAAR1 ag: agonists of human TAAR1 | CHO RD-HGA16 TAAR1, Fluo-8 calcium fluorescence; vehicle wells 0%, saturating PEA agonist 100% | activation, % at 3 µM | 360,000 tested, 0.99% active | AID 624467;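 active means activation above the mean activation of all test compounds in the run plus 3 SD, cut at about 38% in these data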
#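 Benchmarks: low control DMSO, high control PEA (EC100); System: CHO RD-HGA16 cells carrying human TAAR1 plus Gα16; Detection: Fluo-8 fluorescence, 5 s baseline then 140 s kinetic read; Schedule: 17-24 h plating, Fluo-8 75 min 37 °C, 30 min RT; Read-out basis: % activation from peak over basal fluorescence ratio, DMSO-to-PEA scaled.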
# OX1R antag-1: antagonists of human orexin 1 receptor (OX1R). inhibition, % at 6.6 µM. OX1R-expressing cells, FRET antagonist read-out. O43613. 330,000 tested, 1.8% active; in the data active means inhibition mostly above about 38%, no sharp cut-off; inactive means mostly below about 40%;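 further: 0% = agonist challenge alone and 100% = reference antagonist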
# Target sequence (O43613 whole entry, looked up): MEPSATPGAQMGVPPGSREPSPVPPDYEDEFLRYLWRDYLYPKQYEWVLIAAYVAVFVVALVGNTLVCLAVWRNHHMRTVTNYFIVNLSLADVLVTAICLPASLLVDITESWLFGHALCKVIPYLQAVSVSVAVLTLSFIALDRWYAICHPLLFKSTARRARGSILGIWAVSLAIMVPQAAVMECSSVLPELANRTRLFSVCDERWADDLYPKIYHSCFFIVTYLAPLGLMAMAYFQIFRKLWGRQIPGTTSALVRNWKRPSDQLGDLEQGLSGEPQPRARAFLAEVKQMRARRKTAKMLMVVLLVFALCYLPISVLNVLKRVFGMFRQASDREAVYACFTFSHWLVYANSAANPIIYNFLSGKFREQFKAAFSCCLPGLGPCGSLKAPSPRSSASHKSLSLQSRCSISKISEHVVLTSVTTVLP
# CHO parental Ca: signal in parental CHO cells, OX1R antagonist counter-screen; parental CHO-K1, ATP-induced calcium, Fluo-8 fluorescence; inhibition, % at 5.6 µM; 330,000 tested, 0.63% active; AID 463079;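 active means inhibition above that plate's mean sample inhibition plus 3 SD, cut at about 26% in these data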;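 further: 0% = ATP-challenged DMSO wells and 100% = DMSO wells without ATP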
#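 Material: parental CHO cells / Compound: single nominal dose of 5.6 µM per compound / Signal: Fluo-8 fluorescence / Replicates: singlicate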
# OX1R antag-2: human HCRTR1 antagonism; CHO/OX1R cells, Fluo-8 calcium fluorescence, orexin A; inhibition, % at 5 µM; 330,000 tested, 0.43% active; AID 434989;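 active means inhibition above its plate's threshold, mean inhibition of all tested compounds on the plate plus 3 SD, cut at about 37% in these data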;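 further: 0% = orexin A challenge wells and 100% = SB-334867-A antagonist wells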
# TAAR1 antagonist: antagonists of human TAAR1; Q96RJ0; CHO RD-HGA16 TAAR1, Fluo-8 calcium fluorescence, antagonist; inhibition, % at 3 µM; 360,000 tested, 1.5% active; AID 624466;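 active means inhibition above a per-plate cutoff, the mean inhibition of test compounds on that plate plus 3 SD, cut at about 49% in these data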;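 further: 0% = DMSO plus EC80 beta-PEA response and 100% = DMSO alone without agonist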
#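 Test system: hTAAR1-expressing CHO RD-HGA16 cells, Gα16-coupled; Probe or stimulus: EC80 β-phenethylamine stimulus; Compound dosing: single nominal final test compound concentration of 3 µM; Timing: 140 s kinetic read after compound, 140 s after agonist; Signal: Fluo-8 calcium-sensitive fluorescence; Measure: % inhibition of agonist calcium response; Controls: DMSO and EC80 PEA controls.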
# nonsel antag count: nonselective antagonism, TAAR1 counter-screen; 2,400 tested, 77% active; counterscreen cell line, calcium fluorescence, antagonist mode; AID 651780; inhibition, % at 3 µM; shares compounds with TAAR1 antagonist; in the data active means inhibition above about 22%;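 further: CHO-Ga16 host cells stimulated with ATP at an EC80 level; 0% = agonist EC80 plus vehicle and 100% = vehicle without agonist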
# TAAR1 antag conf: human TAAR1 antagonism, confirmed | 2,400 tested, 40% active | inhibition, % at 3 µM | TAAR1-expressing cells, fluorescence antagonist read-out | shares compounds with TAAR1 antagonist; in the data active means inhibition above about 49%;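 further: CHO-Ga16 host cells challenged with agonist PEA near its EC80; 0% = agonist at EC80 plus vehicle and 100% = vehicle with no agonist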
# Ga16 ag counter: nonselective Ga16 agonism, counter-screen; activation, % at 3 µM; shares compounds with TAAR1 antagonist; Ga16-expressing cells, calcium fluorescence, agonist counterscreen; 2,400 tested, 18% active; in the data active means activation above about 12%;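 further: 0% = vehicle wells and 100% = saturating stimulus response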
# TAAR1 ag count: activates human TAAR1 in antagonist counter-screen; shares compounds with TAAR1 antagonist; hTAAR1 cell line, fluorescence activation, agonist mode; activation, % at 3 µM; 2,400 tested, 2% active; AID 651955; in the data active means activation above about 37%;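 further: CHO cells stably expressing TAAR1 with calcium dye readout; 0% = DMSO vehicle and 100% = full agonist response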
# * hit, by the source's call; . = no result shown.
SMILES,GPR7 antagonist,TAAR1 ag,OX1R antag-1,CHO parental Ca,OX1R antag-2,TAAR1 antagonist,nonsel antag count,TAAR1 antag conf,Ga16 ag counter,TAAR1 ag count
CN(C)c1ccc(C(C(=O)NC2CCCCC2)N(Cc2ccco2)C(=O)c2snc(C(N)=O)c2N)cc1 (centres undefined),-13.2,14.9,13.2,-8.1,-21.3,58.3*,31.2*,53.0*,7.7,12.1
COc1ccc(S(=O)(=O)N2CCCCCC2)cc1C(=O)N1CCN(c2ccc(F)cc2)CC1,.,7.4,.,.,.,-10.0,.,.,.,.
O=S(=O)(/N=C(/Nc1ccc(Cl)c(S(=O)(=O)N2CCOCC2)c1)c1ccc(F)cc1)c1ccccc1,-7.3,15.0,36.3,-10.9,-13.6,70.6*,32.9*,57.0*,11.1,13.5
COc1ccc2c(c1)[nH]c1c(=O)n(/N=C/C3C(C)C=C(C)CC3C)c(=O)[nH]c12 (centres undefined),-18.6,17.4,24.4,-0.1,-12.6,62.2*,21.0,41.1,6.9,8.8
COc1cc(CN2C[C@@H](CO)O[C@@H](n3cnc4c(N(C)C(C)C)ncnc43)C2)cc(OC)c1OC,.,2.0,.,.,.,-2.5,.,.,.,.
COc1cccc(NC(=O)CN(C)C(=O)Cc2n[nH]c(=O)c3ccccc23)c1,.,1.0,4.5,-3.4,-10.4,-11.1,.,.,.,.
CC1CCCN(C(=O)C2CCN(S(=O)(=O)c3cccc4nonc34)CC2)C1 (centres undefined),-9.7,-3.8,20.0,-11.9,2.3,11.8,.,.,.,.
Cc1cc(/C=N/NC(N)=S)c(C)n1-c1ccc(Br)cc1,11.3,1.9,9.9,-15.3,-3.5,95.3*,15.4,92.2*,12.1*,16.7
O=C(Cn1nnc(-c2ccc(F)cc2)n1)Nc1ccc2c(c1)OCCO2,-15.1,5.7,23.0,13.5,-6.3,11.4,.,.,.,.
C[C@]12C[C@H](O)[C@@H]3c4ccc(O)cc4CCC3[C@@H]1CCC2=O (some centres undefined),-11.0,1.5,14.3,-1.6,-9.7,-17.1,.,.,.,.
Cc1ccc(C)c(S(=O)(=O)N2CCN(C(=O)Cc3sc(C)nc3-c3ccc(F)cc3)CC2)c1,.,6.6,.,.,.,58.7*,22.6*,37.2,5.2,0.8
Cn1nnnc1SCC(=O)N1CCCCC1,3.6,1.9,8.0,12.8,-14.0,-0.6,.,.,.,.
O=[N+]([O-])c1cc(S(=O)(=O)N2CCCCC2)ccc1NCc1cccc(Cl)c1,-1.4,2.2,9.3,-15.9,-16.8,14.1,.,.,.,.
Cc1ccccc1NC(=O)CNC(=O)c1ccc(C(F)(F)F)cc1,-4.0,-1.6,20.3,-10.3,-8.4,4.6,.,.,.,.
O=C(CCN1C(=O)C2C3C=CC(C3)C2C1=O)NCCc1ccccc1 (centres undefined),-3.8,11.9,13.0,-0.7,-6.6,52.3*,7.7,51.6*,5.3,16.7
COc1ccc(S(=O)(=O)N2CCC[C@H]2C(=O)NC2=NCCS2)cc1,-2.6,10.6,34.0,-6.6,-4.9,1.8,.,.,.,.
CCC(C)[C@H](NC(=O)Nc1ccccc1F)C(=O)OC (some centres undefined),-11.6,6.7,7.8,-10.6,-11.3,-8.4,.,.,.,.
CN(C)S(=O)(=O)Oc1ccsc1C(=O)Nc1ccc(Br)cc1,5.5,-0.2,41.5,-14.7,-35.5,11.8,.,.,.,.
O=C(Nc1cccc(O)c1)c1cnn2cccnc12,-5.5,4.3,10.7,-13.8,-13.8,-3.4,.,.,.,.
COc1ccc(C2CC(c3ccccc3)=NN2C(=O)COC(=O)CNC(=O)c2ccccc2)cc1 (centres undefined),-6.8,32.0,14.2,-25.6,-12.6,66.7*,43.0*,54.3*,21.8*,37.0
